In ChEMBL document CHEMBL1153389, “Identification of novel antibacterial peptides by chemoinformatics and machine learning” (2009):

Each molecule was assayed on Pseudomonas aeruginosa (assay: Antimicrobial activity against Pseudomonas aeruginosa H1001 expressing luciferase gene assessed as ratio antimicrobial IC50 for drug to Bac2A peptide by luminescence assay).
Format: functional
Summary of the method: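 Peptides are made by SPOT synthesis on cellulose, cleaved, and the spots placed in plate wells. Overnight P. aeruginosa H1001 (fliC::luxCDABE) is diluted 1:500 in 100 mM Tris-HCl pH 7.3 with 20 mM glucose and added to the wells. After 30 min, serial dilutions (8 rows) are made. Luminescence is read at 4 h. IC50 is taken from a sigmoid fit and expressed relative to Bac2A run in the same series.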

Going from H-FMWVYRYKK-OH to H-KKRWVWVIR-OH, the “Ratio IC50” value falls from 1.51 to 0.35.

Compared with H-WRWRWWKRW-OH, H-RRRKTWYWW-OH is higher in “Ratio IC50” value: 0.28 for the first, 0.32 for the second.

First: H-VLVKKRRRR-OH
Second: H-VRIVRVRIR-OH
The “Ratio IC50” value of the first is higher: 12.48 for the first, 2.22 for the second.

First: H-AMLGGRQWR-OH
Second: H-NQKWSGRRR-OH
The “Ratio IC50” value of the first is lower: 6.75 for the first, 7.97 for the second.

Compared with H-IRWWKRWWR-OH, H-KRWVWYRYW-OH is higher in “Ratio IC50” value: 0.21 for the first, 0.54 for the second.

First: H-LRWRWWKIK-OH
Second: H-AGGMRKRTR-OH
The “Ratio IC50” value of the first is lower: 0.26 for the first, 25 for the second.

Going from H-RGRRQIGKF-OH to H-KKSKQLWKR-OH, the “Ratio IC50” value falls from 8.51 to 3.23.

Compared with H-RVRWWKKRW-OH, H-GRIGGKNVR-OH is higher in “Ratio IC50” value: 0.27 for the first, 9.12 for the second.

First: H-WIRKRSRIF-OH
Second: H-RLKKVRWWW-OH
The “Ratio IC50” value of the first is higher: 3.39 for the first, 0.34 for the second.

Compared with H-KRWWWWWKR-OH, H-RWIGVIIKY-OH is higher in “Ratio IC50” value: 0.22 for the first, 2.24 for the second.

Compared with H-WRWYWWKKR-OH, H-RWRRKWWWW-OH is higher in “Ratio IC50” value: 0.22 for the first, 0.39 for the second.

Going from H-GIKWRSRRW-OH to H-ARGKSIKNR-OH, the “Ratio IC50” value rises from 1.06 to 8.35.

First: H-WHGVRWWKW-OH
Second: H-IKWWWRMRI-OH
The “Ratio IC50” value of the first is higher: 2.5 for the first, 0.39 for the second.

Going from H-IRKKRRRWT-OH to H-ARGRWINGR-OH, the “Ratio IC50” value rises from 6.59 to 7.24.

Going from H-RRRKWWIWG-OH to H-KRWWIWRIR-OH, the “Ratio IC50” value falls from 0.57 to 0.35.

Compared with H-GMRRWRGKN-OH, H-IKRVKRRKR-OH is lower in “Ratio IC50” value: 6.05 for the first, 2.93 for the second.

Compared with H-WVRFVYRYW-OH, H-IVVRVWVVR-OH is higher in “Ratio IC50” value: 2.15 for the first, 3.5 for the second.

Compared with H-NKTGYRWRN-OH, H-WGRTRWSSR-OH is higher in “Ratio IC50” value: 8.33 for the first, 9.64 for the second.

Compared with H-NRRNGQMRR-OH, H-RKVRWKIRV-OH is lower in “Ratio IC50” value: 8.41 for the first, 0.32 for the second.

Compared with H-RWRIKFKRW-OH, H-KRWLTWRFR-OH is higher in “Ratio IC50” value: 0.26 for the first, 0.54 for the second.

First: H-KRWWRKWWR-OH
Second: H-RVWFKRRWW-OH
The “Ratio IC50” value of the first is lower: 0.15 for the first, 0.26 for the second.

Compared with H-RKIWWWRIR-OH, H-YQRLFVRIR-OH is higher in “Ratio IC50” value: 0.59 for the first, 25 for the second.

Compared with H-KRWWWVWKR-OH, H-ANRWGRGIR-OH is higher in “Ratio IC50” value: 0.36 for the first, 10.8 for the second.

Going from H-RRKWWWRWW-OH to H-RVKTWRVRT-OH, the “Ratio IC50” value rises from 0.27 to 5.66.

Going from H-RRIRRVRWG-OH to H-TRKVWWWRW-OH, the “Ratio IC50” value falls from 8.22 to 0.76.

First: H-RRRWWWIIV-OH
Second: H-WRWWKWWRR-OH
The “Ratio IC50” value of the first is higher: 0.85 for the first, 0.23 for the second.

First: H-IRMWVKRWR-OH
Second: H-GVRSWSQRT-OH
The “Ratio IC50” value of the first is lower: 0.61 for the first, 8.5 for the second.

Compared with H-IRKWRRWWK-OH, H-RWWRWRKWW-OH is lower in “Ratio IC50” value: 0.41 for the first, 0.28 for the second.

First: H-RVFVKIRMK-OH
Second: H-RRIWRWWWW-OH
The “Ratio IC50” value of the first is higher: 0.72 for the first, 0.68 for the second.

Compared with H-KRWWKWIRW-OH, H-GRMRLWNGR-OH is higher in “Ratio IC50” value: 0.04 for the first, 7.91 for the second.

Going from H-GRRWGMGVR-OH to H-ILRVISKRR-OH, the “Ratio IC50” value rises from 7.75 to 25.

Compared with H-RKWMGRFLM-OH, H-RWLVLRKRW-OH is lower in “Ratio IC50” value: 4.38 for the first, 0.53 for the second.

First: H-RIKRWWWWR-OH
Second: H-WGRGGWTNR-OH
The “Ratio IC50” value of the first is lower: 0.31 for the first, 25 for the second.

First: H-RWILWWWRI-OH
Second: H-IRRRKKRIK-OH
The “Ratio IC50” value of the first is higher: 25 for the first, 6.42 for the second.

First: H-FVVMKRIVW-OH
Second: H-AWKIKKGRI-OH
The “Ratio IC50” value of the first is higher: 5.38 for the first, 3.59 for the second.

Going from H-RLVHWIRRV-OH to H-SKNVRTWRQ-OH, the “Ratio IC50” value rises from 2.62 to 7.06.

First: H-RWWLKIRKW-OH
Second: H-RWRRWKWWW-OH
The “Ratio IC50” value of the first is lower: 0.18 for the first, 0.4 for the second.

Compared with H-IKRWWWRRW-OH, H-KNRGRWFSH-OH is higher in “Ratio IC50” value: 0.22 for the first, 9.79 for the second.

Going from H-KWWRWWRKW-OH to H-GWNTMGRRW-OH, the “Ratio IC50” value rises from 0.2 to 6.32.

First: H-KRWWKWWRR-OH
Second: H-RWYRKRWSW-OH
The “Ratio IC50” value of the first is lower: 0.13 for the first, 0.7 for the second.

First: H-GKFYKVWVR-OH
Second: H-KWWLVWKRK-OH
The “Ratio IC50” value of the first is higher: 1.21 for the first, 0.23 for the second.

Going from `N=C(N)NCCC[C@H](NC(=O)[C@H](CCCNC(=N)N)NC(=O)[C@@H](N)CCCNC(=N)N)C(=O)N[C@@H](Cc1c[nH]c2ccccc12)C(=O)N[C@@H](Cc1c[nH]c2ccccc12)C(=O)N[C@@H](Cc1c[nH]c2ccccc12)C(=O)N[C@@H](Cc1c[nH]c2ccccc12)C(=O)N[C@@H](Cc1c[nH]c2ccccc12)C(=O)N[C@@H](Cc1c[nH]c2ccccc12)C(=O)O` to H-WRNRKVVWR-OH, the “Ratio IC50” value rises from 1.82 to 6.79.

Going from H-GSRRFGWNR-OH to H-VKRYYWRWR-OH, the “Ratio IC50” value falls from 8.1 to 1.23.

First: H-FVWQKGTNR-OH
Second: H-IKRWWRWWR-OH
The “Ratio IC50” value of the first is higher: 11.3 for the first, 0.23 for the second.

Compared with H-RRMKKLRRK-OH, H-IWKRWWRRW-OH is lower in “Ratio IC50” value: 4.22 for the first, 0.24 for the second.

First: H-IRRIVRRKI-OH
Second: H-RNKFGGNWR-OH
The “Ratio IC50” value of the first is lower: 11.15 for the first, 25 for the second.

First: H-INRKRRLRW-OH
Second: H-ATWIWVFRR-OH
The “Ratio IC50” value of the first is lower: 4.25 for the first, 4.88 for the second.

Going from H-RWRWWIKII-OH to H-KRWWWWRFR-OH, the “Ratio IC50” value falls from 0.46 to 0.24.

Going from H-RVWRNGYSR-OH to H-KFRKRVWWW-OH, the “Ratio IC50” value falls from 10.24 to 0.3.

Compared with H-WRWWWKKWR-OH, H-GGRGTRWHG-OH is higher in “Ratio IC50” value: 0.19 for the first, 8.6 for the second.

Going from H-KRWWIRWWR-OH to H-KNNRRWQGR-OH, the “Ratio IC50” value rises from 0.21 to 6.45.

Going from H-GWKILRKRK-OH to H-KRKLIRWWW-OH, the “Ratio IC50” value falls from 2.74 to 0.23.

First: H-WVKVWKYTW-OH
Second: H-RWRWWKRWY-OH
The “Ratio IC50” value of the first is higher: 5.64 for the first, 0.2 for the second.

First: H-RKRWLWRWW-OH
Second: H-RRVQRGKWW-OH
The “Ratio IC50” value of the first is lower: 0.25 for the first, 6.3 for the second.

First: H-WKRWKWWKR-OH
Second: H-MINRVRLRW-OH
The “Ratio IC50” value of the first is lower: 0.25 for the first, 2.77 for the second.

Going from H-RRWWHLWRK-OH to H-GSRRSVWVF-OH, the “Ratio IC50” value rises from 0.38 to 2.3.

Compared with H-IWIWRKLRW-OH, H-WSQNVRTRI-OH is higher in “Ratio IC50” value: 0.46 for the first, 5.71 for the second.

Going from H-GGIRRLRWY-OH to H-KRFWIWFWR-OH, the “Ratio IC50” value rises from 1.16 to 3.04.

Compared with H-HGVWGNRKR-OH, H-RHWKTWWKR-OH is lower in “Ratio IC50” value: 7.95 for the first, 0.95 for the second.

Going from H-KFWWWNYLK-OH to H-KRWRWWRWW-OH, the “Ratio IC50” value falls from 1.81 to 0.28.

Going from H-KRKIWWWIR-OH to H-RRWWMRWWV-OH, the “Ratio IC50” value rises from 0.28 to 0.33.

First: H-RWWIRKWWR-OH
Second: H-WGKRRGWNT-OH
The “Ratio IC50” value of the first is lower: 0.21 for the first, 7.91 for the second.

Going from H-KRRRIWWWK-OH to H-IWKRWRKRL-OH, the “Ratio IC50” value falls from 0.4 to 0.33.

Going from H-KWWKIWWKR-OH to H-KIRRKVRWG-OH, the “Ratio IC50” value rises from 0.2 to 10.55.

Going from H-QRNKGLRHH-OH to H-LVFRKYWKR-OH, the “Ratio IC50” value falls from 8.76 to 0.99.

Going from H-RWWRKWWIR-OH to H-KIWWWWRRR-OH, the “Ratio IC50” value falls from 0.24 to 0.21.

Going from H-GWGGKRRNF-OH to H-RWKMWWRWV-OH, the “Ratio IC50” value falls from 7.38 to 0.24.
